ChEMBL document CHEMBL1128464, “Synthesis and antiproliferative and antiviral activity of 2'-deoxy-2'-fluoroarabinofuranosyl analogs of the nucleoside antibiotics toyocamycin and sangivamycin” (J Med Chem, 1995)
Several values for one entry are separate records, joined by “and”; a condition that tells them apart may be missing. Equal entries are not always repeated.

Legend:
L1210 [1] = assay: Antiproliferative activity in L1210 Murine Leukemia in vitro expressed as Growth rate in the presence of compound; assay type: functional, Mus musculus; design: concentration or dose not given beside the values
HFF [2] = assay: Visual cytotoxicity scored on HFF cells at time of HCMV plaque enumeration; assay type: functional, cell-based; settings: Homo sapiens
Summary of the method: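 Stationary HFF cells, uninfected cells in HCMV plaque assay plates scored by microscopic inspection at plaque enumeration (7–10 days); IC50.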

HFF [3] = assay: Cytotoxicity in human foreskin fibroblast (HFF) stationary cells as neutral red uptake; assay type: functional, cell-based
Human alphaherpesvirus 1 [4] = assay: Antiviral activity as 50% inhibitory concentration against HSV-1; assay type: functional, organism-based
Summary of the method: (§1)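 Plaque reduction in HFF monolayers; HSV-1 E-377, HSV-2 MS or VZV Ellen, 20–50 PFU, 1 h adsorption at 37 °C; serial 5-fold drug dilutions in agarose overlay (extra overlay days 3 and 6 for VZV); neutral red staining at 3 days (HSV) or 10 days (VZV); plaques counted; duplicate assays.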

HFF [5] = assay: Cytotoxicity in human foreskin fibroblast (HFF) stationary by MTT assay; assay type: functional, cell-based
Summary of the method: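 MTT assay on stationary HFF cells; drug in half-log10 dilutions; incubated one to three population doublings in 5% CO2; viable cells read at 570 nm; % inhibition vs control; IC50 from regression; duplicate assays.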

CCRF-CEM [6] = assay: Visual cytotoxicity scored on CEM cells at time of RT assay; settings: Homo sapiens
Human alphaherpesvirus 3 = assay: antiviral activity as 50% inhibitory concentration against VZV; assay type: functional, organism-based; summary of the method: as §1
CCRF-CEM [7] = assay: cytotoxicity in CEM-SS cells by [3H]Thd uptake; assay type: functional, cell-based; settings: Homo sapiens
Summary of the method: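 [3H]dThd incorporation into acid-precipitable DNA of CEM-SS cells; IC50 from regression of % inhibition on log concentration; triplicate assays.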

Human alphaherpesvirus 2 = assay: Antiviral activity as 50% inhibitory concentration against HSV-2; assay type: functional, organism-based; summary of the method: as §1
Human alphaherpesvirus 1 [8] = assay: Antiviral activity in Herpes simplex virus-1 assayed by ELISA in quadruplicate wells; assay type: functional, organism-based
CCRF-CEM [9] = assay: cytotoxicity in CEM-SS cells by visual inspection; assay type: functional, cell-based; settings: Homo sapiens
Human betaherpesvirus 5 [10] = assay: antiviral activity in Human cytomegalovirus by plaque assay (HCMV); assay type: functional, organism-based
Human betaherpesvirus 5 [11] = assay: antiviral activity in Human cytomegalovirus by plaque assay given as yield; assay type: functional
L1210 [12] = assay: antiproliferative activity in L1210 Murine Leukemia in vitro expressed as concentration required to decrease growth rate to 50% of control; assay type: functional, cell-based; settings: Mus musculus
Summary of the method: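 L1210 cells in static suspension, Fischer's medium with 10% heat-inactivated horse serum; cell counts at 0, 48, 96 h over a concentration series; IC50 is the concentration lowering growth rate (treated doublings as % of control) to 50% of control.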

KB = assay: cell growth inhibition was determined in KB cells in quadruplicate assays; assay type: functional, cell-based; settings: Homo sapiens

SMILES	Growth rate (L1210 [1])	IC50 (HFF [2])	IC50 (HFF [3])	IC50 (Human alphaherpesvirus 1 [4])	IC50 (HFF [5]; Homo sapiens, HFF)	IC50 (HFF [5]; hff)	IC50 (CCRF-CEM [6])	IC50 (Human alphaherpesvirus 3)	IC50 (CCRF-CEM [7])	IC50 (Human alphaherpesvirus 2)	IC50 (Human alphaherpesvirus 1 [8])	IC50 (CCRF-CEM [9])	IC50 (Human betaherpesvirus 5 [10])	IC90 (Human betaherpesvirus 5 [11])	IC50 (L1210 [12])	IC50 (KB)
NC(=O)c1cn([C@@H]2O[C@H](CO)[C@@H](O)[C@@H]2F)c2ncnc(N)c12	9%	5.5 µM	6.7 µM	0.03 µM and 0.0037 µM	0.13 µM	0.16 µM	0.4 µM	0.003 µM	0.193 µM	0.03 µM	0.47 µM	0.4 µM	0.025 µM	0.075 µM	3.2 µM	1.9 µM
Cc1cn([C@H]2C[C@H](N=[N+]=[N-])[C@@H](CO)O2)c(=O)[nH]c1=O [ZIDOVUDINE]	–	> 100 µM	–	–	–	–	–	–	–	–	–	–	–	–	–	–
N#Cc1c(Br)n([C@@H]2O[C@H](CO)[C@@H](O)[C@@H]2F)c2ncnc(N)c12	21%	21 µM	–	–	–	–	33 µM	–	–	–	> 100 µM	–	12 µM	7 µM	66 µM	144 µM
N#Cc1cn([C@H]2O[C@H](CO)[C@@H](O)[C@@H]2F)c2ncnc(N)c12	98%	100 µM	–	–	–	–	> 100 µM	–	–	–	46 µM	–	16 µM	100 µM	–	> 100 µM
N#Cc1cn([C@@H]2O[C@H](CO)[C@@H](O)[C@@H]2F)c2ncnc(N)c12	11%	6.8 µM	–	–	–	–	33 µM	–	–	–	6.5 µM	–	1 µM	1.1 µM	39 µM	8.8 µM
NC(=S)c1cn([C@@H]2O[C@H](CO)[C@@H](O)[C@@H]2F)c2ncnc(N)c12	5%	3.1 µM	–	–	–	–	2 µM	–	–	–	8.7 µM	–	0.22 µM	1.5 µM	5 µM	3 µM
Nc1nc2c(ncn2COC(CO)CO)c(=O)[nH]1 [GANCICLOVIR]	–	> 100 µM	–	–	–	–	–	–	–	–	–	–	–	1.6 µM	–	> 100 µM
N#Cc1c(Br)n([C@H]2O[C@H](CO)[C@@H](O)[C@@H]2F)c2ncnc(N)c12	45%	55 µM	–	–	–	–	> 100 µM	–	–	–	> 100 µM	–	3.2 µM	> 100 µM	90 µM	> 150 µM
